Laboratory results reported in ChEMBL document CHEMBL1142695, “Discovery of functionally selective 7,8,9,10-tetrahydro-7,10-ethano-1,2,4-triazolo[3,4-a]phthalazines as GABA A receptor agonists at the alpha3 subunit” (J Med Chem, 2005).

Key:
Format in all cases: cell-based
[1] = biological target: T1, GABA-A receptor; alpha-1/beta-3/gamma-2 (Homo sapiens, UniProt P14867+P18507+P28472); experiment: Inhibition of [3H]Ro-151788 binding to recombinant human gamma-aminobutyric-acid A receptor alpha-1-beta-3-gamma-2 subtype expressed in L (tk-) cells
T1 sequence (P14867 whole entry): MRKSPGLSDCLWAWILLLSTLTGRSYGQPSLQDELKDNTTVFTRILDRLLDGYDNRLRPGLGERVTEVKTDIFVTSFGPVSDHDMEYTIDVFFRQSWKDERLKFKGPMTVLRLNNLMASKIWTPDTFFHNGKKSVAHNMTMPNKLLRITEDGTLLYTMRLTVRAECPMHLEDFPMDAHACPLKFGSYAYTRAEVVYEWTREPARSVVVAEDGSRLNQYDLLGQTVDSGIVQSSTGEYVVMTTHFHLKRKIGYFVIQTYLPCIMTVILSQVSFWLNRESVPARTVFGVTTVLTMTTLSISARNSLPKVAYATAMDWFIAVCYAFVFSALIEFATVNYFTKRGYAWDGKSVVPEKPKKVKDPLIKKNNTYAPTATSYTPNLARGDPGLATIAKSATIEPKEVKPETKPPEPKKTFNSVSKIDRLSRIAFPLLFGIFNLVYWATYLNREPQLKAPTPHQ
T1 sequence (P18507 whole entry): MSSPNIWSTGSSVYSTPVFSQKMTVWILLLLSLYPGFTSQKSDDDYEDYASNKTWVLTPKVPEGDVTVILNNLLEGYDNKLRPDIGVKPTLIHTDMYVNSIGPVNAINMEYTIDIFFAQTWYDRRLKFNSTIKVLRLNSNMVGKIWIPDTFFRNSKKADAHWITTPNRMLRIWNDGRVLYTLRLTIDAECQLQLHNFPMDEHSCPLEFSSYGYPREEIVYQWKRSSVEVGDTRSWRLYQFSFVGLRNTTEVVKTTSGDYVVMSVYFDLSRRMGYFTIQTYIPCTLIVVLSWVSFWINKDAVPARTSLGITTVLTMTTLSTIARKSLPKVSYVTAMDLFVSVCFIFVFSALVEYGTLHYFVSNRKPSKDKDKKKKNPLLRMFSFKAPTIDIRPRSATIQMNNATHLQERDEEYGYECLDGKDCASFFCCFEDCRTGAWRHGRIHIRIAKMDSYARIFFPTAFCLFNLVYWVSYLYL
T1 sequence (P28472 whole entry): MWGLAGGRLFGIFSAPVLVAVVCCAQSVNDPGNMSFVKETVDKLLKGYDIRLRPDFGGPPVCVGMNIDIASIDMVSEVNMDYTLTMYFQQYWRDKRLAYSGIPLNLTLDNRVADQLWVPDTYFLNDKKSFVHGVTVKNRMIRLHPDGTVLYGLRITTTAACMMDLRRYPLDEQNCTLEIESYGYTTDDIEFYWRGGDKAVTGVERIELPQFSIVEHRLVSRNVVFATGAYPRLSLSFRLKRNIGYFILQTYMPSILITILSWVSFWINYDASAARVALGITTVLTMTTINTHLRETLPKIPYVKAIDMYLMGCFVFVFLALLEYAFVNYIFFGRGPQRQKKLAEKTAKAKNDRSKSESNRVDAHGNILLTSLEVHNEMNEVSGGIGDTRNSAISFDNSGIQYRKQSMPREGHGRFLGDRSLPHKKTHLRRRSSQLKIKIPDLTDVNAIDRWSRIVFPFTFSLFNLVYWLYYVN

[2] = biological target: T2, GABA-A receptor; alpha-3/beta-3/gamma-2 (Homo sapiens, UniProt P18507+P28472+P34903); experiment: Inhibition of [3H]Ro-151788 binding to recombinant human gamma-aminobutyric-acid A receptor alpha-3-beta-3-gamma-2 subtype expressed in L (tk-) cells
T2 sequence (P18507 whole entry): T1 sequence (P18507 whole entry)
T2 sequence (P28472 whole entry): T1 sequence (P28472 whole entry)
T2 sequence (P34903 whole entry): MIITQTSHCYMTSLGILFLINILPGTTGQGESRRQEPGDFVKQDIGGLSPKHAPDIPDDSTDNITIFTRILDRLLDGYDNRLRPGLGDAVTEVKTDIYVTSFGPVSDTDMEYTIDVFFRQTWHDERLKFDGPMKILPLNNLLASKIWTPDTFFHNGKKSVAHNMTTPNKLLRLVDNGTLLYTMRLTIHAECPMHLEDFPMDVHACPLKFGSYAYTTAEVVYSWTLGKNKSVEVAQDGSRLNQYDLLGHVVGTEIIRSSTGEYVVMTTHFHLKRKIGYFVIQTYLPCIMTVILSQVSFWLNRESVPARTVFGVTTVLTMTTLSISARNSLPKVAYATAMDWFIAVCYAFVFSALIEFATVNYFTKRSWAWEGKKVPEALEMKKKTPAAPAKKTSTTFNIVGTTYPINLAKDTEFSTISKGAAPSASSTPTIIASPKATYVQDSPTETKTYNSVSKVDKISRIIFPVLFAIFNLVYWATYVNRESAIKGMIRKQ

[3] = biological target: T3, GABA-A receptor; alpha-2/beta-3/gamma-2 (Homo sapiens, UniProt P18507+P28472+P47869); experiment: Inhibition of [3H]Ro-151788 binding to recombinant human gamma-aminobutyric acid A receptor alpha-2-beta-3-gamma-2 subtype expressed in L (tk-) cells
T3 sequence (P18507 whole entry): T1 sequence (P18507 whole entry)
T3 sequence (P28472 whole entry): T1 sequence (P28472 whole entry)
T3 sequence (P47869 whole entry): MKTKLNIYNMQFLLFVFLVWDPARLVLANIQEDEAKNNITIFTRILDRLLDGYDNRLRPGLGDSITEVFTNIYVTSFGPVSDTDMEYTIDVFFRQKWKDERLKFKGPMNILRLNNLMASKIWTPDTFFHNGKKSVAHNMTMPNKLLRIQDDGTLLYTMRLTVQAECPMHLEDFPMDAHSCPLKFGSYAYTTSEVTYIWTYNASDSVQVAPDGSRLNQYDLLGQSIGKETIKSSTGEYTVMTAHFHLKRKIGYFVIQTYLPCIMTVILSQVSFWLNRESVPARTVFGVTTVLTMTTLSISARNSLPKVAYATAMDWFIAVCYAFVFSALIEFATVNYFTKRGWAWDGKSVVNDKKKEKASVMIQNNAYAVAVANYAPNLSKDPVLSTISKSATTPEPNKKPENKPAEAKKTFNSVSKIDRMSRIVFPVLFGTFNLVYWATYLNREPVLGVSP

[4] = biological target: GABA-A receptor; alpha-1/beta-3/gamma-2 (Homo sapiens) (UniProt P14867+P18507+P28472); experiment: Efficacy was measured as modulation of the current in response to GABA at hGABA alpha-1-beta-3-gamma-2 receptor expressed in Xenopus oocytes; details: Oocyte
How it was run: (§1)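 Two-electrode voltage clamp on Xenopus oocytes expressing each receptor combination. […] Value is percent increase or decrease of the EC20 GABA current.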

[5] = biological target: GABA-A receptor; alpha-2/beta-3/gamma-2 (Homo sapiens) (UniProt P18507+P28472+P47869); experiment: Efficacy was measured as modulation of the current in response to GABA at hGABA alpha-2-beta-3-gamma-2 receptor expressed in Xenopus oocytes; details: Oocyte; how it was run: as §1
[6] = biological target: GABA-A receptor; alpha-5/beta-3/gamma-2 (Homo sapiens) (UniProt P18507+P28472+P31644); experiment: Efficacy was measured as modulation of the current in response to GABA at hGABA alpha-5-beta-3-gamma-2 receptor expressed in Xenopus oocytes; details: Oocyte; how it was run: as §1
[7] = biological target: GABA-A receptor; alpha-3/beta-3/gamma-2 (Homo sapiens) (UniProt P18507+P28472+P34903); experiment: Efficacy was measured as modulation of the current in response to GABA at hGABA alpha-3-beta-3-gamma-2 receptor expressed in Xenopus oocytes; details: Oocyte; how it was run: as §1
[8] = biological target: T4, GABA-A receptor; alpha-5/beta-3/gamma-2 (Homo sapiens, UniProt P18507+P28472+P31644); experiment: Inhibition of [3H]Ro-151788 binding to recombinant human gamma-aminobutyric-acid A receptor alpha-5-beta-3-gamma-2 subtype expressed in L (tk-) cells
T4 sequence (P18507 whole entry): T1 sequence (P18507 whole entry)
T4 sequence (P28472 whole entry): T1 sequence (P28472 whole entry)
T4 sequence (P31644 whole entry): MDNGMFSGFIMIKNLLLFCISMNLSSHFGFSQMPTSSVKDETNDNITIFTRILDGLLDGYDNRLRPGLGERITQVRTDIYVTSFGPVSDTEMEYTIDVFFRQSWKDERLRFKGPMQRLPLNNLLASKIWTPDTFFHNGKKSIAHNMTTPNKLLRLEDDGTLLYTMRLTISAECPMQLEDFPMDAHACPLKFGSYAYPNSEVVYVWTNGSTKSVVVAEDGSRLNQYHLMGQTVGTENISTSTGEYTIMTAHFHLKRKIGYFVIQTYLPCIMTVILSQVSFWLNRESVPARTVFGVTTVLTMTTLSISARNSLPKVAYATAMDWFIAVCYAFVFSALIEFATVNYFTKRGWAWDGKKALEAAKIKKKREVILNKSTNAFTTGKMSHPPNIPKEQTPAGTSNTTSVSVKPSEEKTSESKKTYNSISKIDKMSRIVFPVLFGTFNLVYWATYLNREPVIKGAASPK

| Compound | Ki [1] | Ki [2] | Ki [3] | Efficacy [4] | Efficacy [5] | Efficacy [6] | Efficacy [7] | Ki [8] |
| --- | --- | --- | --- | --- | --- | --- | --- | --- |
| c1ccc(-c2nnc3c4c(c(OCc5cccnn5)nn23)C2CCC4CC2)cc1 | 33 nM | 8.5 nM | 14 nM | 64% | 35% | 39% | 57% | 0.88 nM |
| Cc1cc(C)n(COc2nn3c(-c4ccccc4)nnc3c3c2C2CCC3CC2)n1 | 23 nM | 2.3 nM | 7.5 nM | 31% |  | 1% | 7% | 0.26 nM |
| N#Cc1cccc(COc2nn3c(-c4ccccc4)nnc3c3c2C2CCC3CC2)c1 | > 1000 nM | 66 nM | 180 nM | 23% |  | 23% | 38% | 7.8 nM |
| Cn1cnc(COc2nn3c(-c4ccccc4)nnc3c3c2C2CCC3CC2)n1 | 31 nM | 8 nM | 16 nM | 26% | 16% | 26% | 88% | 2.1 nM |
| c1ccc(-c2nnc3c4c(c(OCc5ncccc5OCC5CC5)nn23)C2CCC4CC2)cc1 | 6.9 nM | 2.3 nM | 5.6 nM | 175% |  | 50% | 139% | 0.75 nM |
| CN1C(=O)CN=C(c2ccccc2)c2cc(Cl)ccc21 |  |  |  | 103% | 138% | 106% | 118% |  |
| c1ccc(-c2nnc3c4c(c(OCc5ccccn5)nn23)C2CCC4CC2)cc1 | 71 nM | 13 nM | 26 nM |  |  | 18% |  | 1.2 nM |
| CN(C)Cc1cccc(COc2nn3c(-c4ccccc4)nnc3c3c2C2CCC3CC2)c1 | 190 nM | 24 nM | 64 nM |  |  | -25% | -16% | 4.5 nM |
| Cc1ccc(COc2nn3c(-c4ccccc4)nnc3c3c2C2CCC3CC2)nc1 | 56 nM | 15 nM | 17 nM | 100% |  |  | 74% | 1.2 nM |
| c1ccc(Cn2ccnc2COc2nn3c(-c4ccccc4)nnc3c3c2C2CCC3CC2)cc1 | 0.81 nM | 2 nM | 1.7 nM | 73% |  |  | 100% | 0.21 nM |
| c1ccc(-c2nnc3c4c(c(OCn5cccn5)nn23)C2CCC4CC2)cc1 | 130 nM | 19 nM | 43 nM | 76% |  |  | 0% | 2.7 nM |
| COc1cccc(-c2nnc3c4c(c(OCc5ccccn5)nn23)C2CCC4CC2)c1 | 140 nM | 29 nM | 79 nM | 51% |  |  | 43% | 6 nM |
| c1ccc(COc2nn3c(-c4cccnc4)nnc3c3c2C2CCC3CC2)nc1 | 260 nM | 38 nM | 54 nM | 36% |  | 31% | 9% | 2.7 nM |
| CCCn1ncnc1COc1nn2c(-c3ccccc3)nnc2c2c1C1CCC2CC1 | 0.9 nM | 1.4 nM | 2.5 nM | 41% |  |  | 78% | 0.19 nM |
| c1ccc(-c2nnc3c4c(c(OCc5ncc[nH]5)nn23)C2CCC4CC2)cc1 | 53 nM | 6.7 nM | 18 nM | 35% |  |  | 29% | 0.87 nM |
| c1ccc(COc2cccnc2COc2nn3c(-c4ccccc4)nnc3c3c2C2CCC3CC2)cc1 | 160 nM | 20 nM | 100 nM | 178% |  |  | 132% | 7 nM |
| Cc1cnc(COc2nn3c(-c4ccccc4)nnc3c3c2C2CCC3CC2)c(C)c1 | 3.4 nM | 0.71 nM | 3.4 nM | 34% |  |  | -2% | 0.2 nM |
| c1ccc(-c2nnc3c4c(c(OCc5nccc6ccccc56)nn23)C2CCC4CC2)cc1 | 29 nM | 4.5 nM | 7.5 nM | 45% |  |  | 14% | 0.69 nM |
| c1ccc(-c2nnc3c4c(c(OCc5cccnc5)nn23)C2CCC4CC2)cc1 | 150 nM | 25 nM | 68 nM | 51% |  |  | 20% | 6.5 nM |
| COc1ccc(-c2nnc3c4c(c(OCc5ccccn5)nn23)C2CCC4CC2)cc1 | 230 nM | 52 nM | 74 nM | 14% |  |  | 33% | 4.2 nM |
